# Source: ChEMBL document CHEMBL1811784, “Synthesis and SERCA activities of structurally simplified cyclopiazonic acid analogues” (Bioorg Med Chem, 2011)
# Assay: Inhibition of Heliothis virescens SERCA expressed in Sf9 cells assessed as ATP depletion measured after 60 mins by luciferin/luciferase coupled reporter gene assay
# Summary of the method: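 Microsomal membranes from Sf9 cells coinfected with baculovirus carrying full-length H. virescens SERCA (aa 2-1000), MOI 0.3, harvested after 3 days. 0.4 µg/mL enzyme with 0.05 mM ATP, inhibitor 3.2 nM–50 µM final, MOPS pH 7.5 buffer with Mg2+, Ca2+/EGTA, A23187. Remaining ATP read by luciferin/luciferase luminescence. Quadruplicates, normalized, sigmoid fit for IC50. Luciferase-only counterscreen run without SERCA.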
row,IC50,Compound
1,6.3 µM,CC(O)=C1C(=O)C2Cc3ccccc3C(C)(C)N2C1=O (mixture of isomers)
2,19.9 µM,CC(O)=C1C(=O)[C@H]2[C@H]3CCCC[C@H]3C(C)(C)N2C1=O (mixture of isomers)
3,0.5 µM,C/C(O)=C1\C(=O)[C@H]2[C@H]3c4c[nH]c5cccc(c45)C[C@H]3C(C)(C)N2C1=O
4,0.13 µM,CC(C)(C)c1cc(O)c(C(C)(C)C)cc1O
5,0.63 µM,CC(O)=C1C(=O)[C@@H]2[C@H]3CCCC[C@H]3C(C)(C)N2C1=O (mixture of isomers)
6,> 50 µM,CC(O)=C1C(=O)C2c3ccccc3C(C)(C)N2C1=O (mixture of isomers)
7,40 µM,CC(O)=C1C(=O)N2c3ccccc3C(C)(C)N2C1=O (mixture of isomers)
8,40 µM,CC(O)=C1C(=O)N2[C@H]3CCCC[C@H]3C(C)(C)N2C1=O (mixture of isomers)
9,5 µM,C/C(O)=C1\C(=O)[C@@H]2[C@H]3c4c[nH]c5cccc(c45)C[C@@H]3C(C)(C)N2C1=O

row,Compound,IC50
1,COC(=O)[C@H]1NC(C)(C)[C@@H]2Cc3cccc4[nH]cc(c34)[C@H]12,> 50 µM
2,CC(=O)C1=C(O)[C@@H]2[C@H]3c4c[nH]c5cccc(c45)C[C@H]3C(C)(C)N2C1=O [CYCLOPIAZONIC ACID],0.01 µM
3,C/C(O)=C1\C(=O)[C@@H]2[C@H]3[C@@H]4C(=O)N(C)c5cccc(c54)C[C@H]3C(C)(C)N2C1=O [SPERADINE A],8 µM
